Measurements published in ChEMBL document CHEMBL4033737, “Anti-mycobacterial alkaloids, cyclic 3-alkyl pyridinium dimers, from the Indonesian marine sponge Haliclona sp” (2017).
Structures can show the parent of a compound that is named as a salt. The source made the active and inactive calls. The rule behind the calls is not given here.

How the values were obtained:
[1] = tested on: Mycolicibacterium smegmatis; assay: Antibacterial activity against Mycobacterium smegmatis NBRC 3207 at 1 ug/disc incubated at 37 degC for 2 days by paper disc method; format: functional
Outline: (§1)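 M. smegmatis NBRC 3207 kept as 20% glycerol stock at -80°C. Grown in Middlebrook 7H9 with 0.05% polysorbate 80, 0.5% glycerol and 10% OADC at 37°C for 2 days, then adjusted to 1.0×10^8 CFU/mL and spread on the same medium with 1.5% agar. Sample in CH3OH dried onto 6 mm discs, plated at 37°C for 2 days, inhibition zone read (mm). Controls: streptomycin sulfate 5 µg/disc, CH3OH.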

[2] = tested on: Mycolicibacterium smegmatis; assay: Antibacterial activity against Mycobacterium smegmatis NBRC 3207 at 5 ug/disc incubated at 37 degC for 2 days by paper disc method; format: functional; conditions: for zone of inhibition at 5 µg/disc: NBRC 3207, 48 h, read-out: IZ; outline: as §1
[3] = tested on: Mycolicibacterium smegmatis; assay: Antibacterial activity against Mycobacterium smegmatis NBRC 3207 at 10 ug/disc incubated at 37 degC for 2 days by paper disc method; format: functional; conditions: NBRC 3207, 48 h, read-out: IZ; outline: as §1
[4] = tested on: Mycolicibacterium smegmatis; assay: Antibacterial activity against Mycobacterium smegmatis NBRC 3207 incubated at 37 degC for 2 days by paper disc method; format: functional; outline: as §1
[5] = biological target: Dual specificity protein phosphatase 3 (Homo sapiens) (UniProt P51452); assay: Inhibition of VHR (unknown origin) at 17 uM pre-incubated for 10 mins before pNPP substrate addition and measured after 30 mins
Chain of Dual specificity protein phosphatase 3 (Homo sapiens) (P51452 whole entry, looked up): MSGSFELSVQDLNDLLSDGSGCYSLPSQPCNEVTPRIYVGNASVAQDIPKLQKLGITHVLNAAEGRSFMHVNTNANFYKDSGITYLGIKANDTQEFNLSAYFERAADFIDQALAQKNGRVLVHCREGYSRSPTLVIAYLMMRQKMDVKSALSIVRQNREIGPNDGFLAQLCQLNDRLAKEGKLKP
Outline: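 Enzyme at 1.0 µg/mL stock, in 50 mM citrate buffer pH 6.0 with 0.1 M NaCl, 1 mM DTT and 1 mM EDTA. Sample in methanol preincubated 10 min at 37°C. pNPP (4.0 mM stock) then added, 30 min at 37°C, stopped with NaOH. Absorbance read at 405 nm. % inhibition from blank- and no-sample-control-corrected readings. Three duplicate experiments. Oleanolic acid positive control.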

[6] = biological target: Dual specificity protein phosphatase 3 (Homo sapiens) (UniProt P51452); assay: Inhibition of VHR (unknown origin) at 18 uM pre-incubated for 10 mins before pNPP substrate addition and measured after 30 mins
Outline: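 VHR (1.0 µg/mL stock) in 50 mM citrate buffer pH 6.0 with 0.1 M NaCl, 1 mM DTT and 1 mM EDTA. Sample in CH3OH added, preincubated 10 min at 37°C. pNPP added (4.0 mM stock), 30 min at 37°C, stopped with NaOH, A405 read. % inhibition computed against enzyme-free blank and sample-free control. Three duplicate experiments. Oleanolic acid as positive control.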

SMILES	inhibition zone (IZ) [1]	zone of inhibition at 5 µg/disc [2] [mm]	zone of inhibition at 10 µg/disc [3] [mm]	growth inhibition (GI) [4]	inhibition [5] [%]	inhibition zone (IZ) [2]	inhibition [6] [%]	zone of inhibition at 1 µg/disc ([1]; NBRC 3207, 48 h, read-out: IZ) [mm]
c1cc2c[n+](c1)CCCCCCCCCCCCCCCc1ccc[n+](c1)CCCCCCCCCCCCCC2	inactive	9	13	Dose-dependent effect	28	–	–	–
C1=C/CC[n+]2cccc(c2)CCCCCCCCCCCCCC[n+]2cccc(c2)CCCCCCCCCC/1	inactive	7	10	Dose-dependent effect	–	–	–	–
c1cc2c[n+](c1)CCCCCCCCCCCCCc1ccc[n+](c1)CCCCCCCCCCCCC2	inactive	–	8	Dose-dependent effect	–	inactive	–	–
C1=C/CC[n+]2cccc(c2)CCCCCCCCCCCC[n+]2cccc(c2)CCCCCCCCCC/1	inactive	10	17	Dose-dependent effect	–	–	–	–
c1cc2c[n+](c1)CCCCCCCCCCCCc1ccc[n+](c1)CCCCCCCCCCCC2 [CYCLOSTELLETAMINES A]	inactive	9	14	Dose-dependent effect	–	–	–	–
c1cc2c[n+](c1)CCCCCCCCCCCCCc1ccc[n+](c1)CCCCCCCCCCCC2 [CYCLOSTELLETAMINES B]	inactive	–	8	Dose-dependent effect	–	inactive	–	–
c1cc2c[n+](c1)CCCCCCCCCCCCCCc1ccc[n+](c1)CCCCCCCCCCCCC2 [CYCLOSTELLETAMINES E]	inactive	7	12	Dose-dependent effect	–	–	–	–
c1cc2c[n+](c1)CCCCCCCCCCCCCCc1ccc[n+](c1)CCCCCCCCCCCCCC2 [CYCLOSTELLETAMINES F]	inactive	8	12	Dose-dependent effect	–	–	38	–
CN[C@@H]1[C@H](O[C@H]2[C@H](O[C@H]3[C@H](O)[C@@H](O)[C@H](N=C(N)N)[C@@H](O)[C@@H]3N=C(N)N)O[C@@H](C)[C@]2(O)C=O)O[C@@H](CO)[C@H](O)[C@H]1O [STREPTOMYCIN SULFATE]	–	35	–	–	–	–	–	20
